Experimental data taken from PMC4424388 (Mucosal Immunology, 2014).
Read-outs that look alike come from different tables or passages of the source.

Tests used:
[1] = system: Streptococcus salivarius ssp thermophilus DSM20617; assay: Antimicrobial radial diffusion assay; format: cell-based; conditions: 1 μg peptide, 2 mM DTT, at least three experiments
Procedure, shortened: (§1)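 Log-phase bacteria washed and diluted to OD600 0.1. Gel: 10 mM sodium phosphate (pH 7.4 or 5.7), 0.3 mg/ml TSB powder, 1% low-EEO agarose, 0–2 mM DTT. Peptide (1 μg/μl stock in 0.01% acetic acid) pipetted into punched wells; overlay gel poured after 3 h. Inhibition-zone diameter read after up to 48 h; 2.5 mm (well/vehicle) means no activity. ≥3 experiments, mean with s.e.m.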

[2] = system: Bifidobacterium breve PZ 1343; assay: Antimicrobial radial diffusion assay; format: cell-based; conditions: 1 μg peptide, 2 mM DTT, at least three experiments
Procedure, shortened: as §1

glutaredoxin = assay: In vitro reduction assay, glutaredoxin; format: biochemical; conditions: 3 μM glutaredoxin with 5 mM reduced glutathione; RP-HPLC; Supplementary Figure 4
Procedure, shortened: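 Glutathione-based system: 5 mM reduced glutathione in 100 mM sodium phosphate with 2 mM EDTA, plus 3 μM active glutaredoxin or buffer only, incubated with oxidized peptide. Mixtures acidified with trifluoroacetic acid and analysed by RP-HPLC: C18 column, 15–45% acetonitrile (TFA-containing solvents) over 30 min at 25 °C and 0.8 ml/min.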

[3] = system: human TRX (with rat TRX reductase, NADPH); assay: In vitro reduction assay, thioredoxin system; format: biochemical; conditions: TRX increased to 6 μM or incubation prolonged to 60 min; data not shown
[4] = Chemical reduction by DTT; format: physicochemical; conditions: incubation extended to 3 h or DTT increased to 10 mM; data not shown
[5] = system: Bifidobacterium longum DSM 20219T; assay: Antimicrobial radial diffusion assay; format: cell-based; conditions: 1 μg peptide, 2 mM DTT, at least three experiments
Procedure, shortened: as §1

[6] = In vitro reduction assay, glutathione; format: physicochemical; conditions: 5 mM reduced glutathione, 100 mM sodium phosphate, 2 mM EDTA; RP-HPLC; Supplementary Figure 4
[7] = system: Bifidobacterium adolescentis Ni3,29c; assay: Antimicrobial radial diffusion assay; format: cell-based; conditions: 1 μg peptide, 2 mM DTT, at least three experiments
Procedure, shortened: as §1

[8] = system: Lactobacillus acidophilus PZ 1138; assay: Antimicrobial radial diffusion assay; format: cell-based; conditions: 1 μg peptide, 2 mM DTT, at least three experiments
Procedure, shortened: as §1

[9] = system: Bif. adolescentis Ni3,29c; assay: Turbidity broth assay; format: cell-based, Bifidobacterium adolescentis; conditions: higher peptide concentrations; causes apparent better growth in OD600
Procedure, shortened: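 Overnight Bif. adolescentis Ni3,29c was washed twice in 10 mM sodium phosphate with 1% TSB. About 5×10^5 CFU/ml were exposed to peptide at 1.25–128 μg/ml, with 2 mM DTT where indicated, for 2 h at 37 °C in an anaerobic jar. 6% TSB was then added and A600 read at 24 and 48 h; change plotted against concentration. CFU counted in parallel on Columbia blood agar. Triplicate experiments, mean with s.e.m.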

[10] = system: human TRX (with rat TRX reductase, NADPH); conditions: cited from earlier work
[11] = system: (anaerobic) commensal gut bacteria; assay: Antimicrobial radial diffusion assay, bacteria not given; format: cell-based; conditions: 1 μg peptide, 2 mM DTT
Procedure, shortened: as §1

[12] = Retention of reduced status in buffer with DTT; format: physicochemical; conditions: 2 mM DTT in sodium phosphate buffer
[13] = system: Bif. adolescentis Ni3,29c; assay: Transmission electron microscopy of bacteria; format: cell-based, Bifidobacterium adolescentis; conditions: TEM, 200 μg/ml peptide, 2 mM DTT, 2 h 37 °C, pH 7.4

With Human α-defensin 6 [HD-6] the “antibiotic activity, especially under reducing conditions” value [1] was “inhibitory activity”, the “antibiotic activity, especially under reducing conditions” value [2] was “inhibitory activity” and the reduction by glutaredoxin (glutaredoxin) was “did not lead to any reduction”. The “reduction by the TRX system” value [3] was “not sufficient to completely reduce”, the “extent of reduction of disulfide bridges by DTT” value [4] was “remarkably enhanced HD-6 reduction, but the oxidized form of the peptide could still be detected” and the “antibiotic activity, especially under reducing conditions” value [5] was “inhibitory activity”. The reduction by glutathione [6] was “did not lead to any reduction”, the “antibiotic activity, especially under reducing conditions” value [7] was “inhibitory activity” and the “antibiotic activity, especially under reducing conditions” value [8] was “inhibitory activity”. For the same molecule, the “aggregation in the turbidity assay” value [9] was “light-scattering aggregations”.

For “human β-defensin 1 (DHYNCVSSGGQCLYSACPIFTKIQGTCYRGKAKCCK; Beta-defensin 1; UniProt P60022 33-68, looked up) [hBD-1, reference compound]”, the “reduction by the TRX system” value [10] is listed as “can also reduce” and the “activity under reducing conditions against several bacteria” value [11] is listed as “increased activity”.

In the case of “ΔredHD-6: synthetic reduced truncated HD-6 (TCHCRRSCYSTEYSYGTCTVMGINHRFCCL; Defensin-6 reduced; UniProt Q01524 71-100, looked up, fragment)”, the “time for which the peptide retained its completely reduced status” value [12] is reported as “at least 2 h” and the “ultrastructural alterations of the bacterium” value [13] is reported as “disintegration of stainable intracellular structures”.

B1: HD-5: synthetic oxidized human α-defensin 5 (peptide, UniProt Q01523 20-94, looked up)
Defensin alpha 5: ESLQERADEATTQKQSGEDNQDLAISFAGNGLSALRTSGSQARATCYCRTGRCATRESLSGVCEISGRLYRLCCR
modifications: Defensin-5
For B1, the “reduction by the TRX system” value [10] is listed as “can also reduce”.
